Counter-ions that a name gives are not always drawn. Like-named read-outs stand apart in the source and are kept apart here.
How the values were obtained:
SERT [1] = molecular target: T1, SERT (Homo sapiens, UniProt P31645); settings: cited from earlier work
serotonin uptake = settings: cited from earlier work
SERT [2] = molecular target: T1, SERT; assay: SERT efflux assay; format: cell-based; settings: for SERT efflux, single concentration: 10 μM, normalized to vehicle (0.1% DMSO = 0%) and 100 μM PCA = 100%
Procedure, shortened: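 hSERT-N1-pEYFP transfected (0.1 μg/well) into HEK293T cells (DMEM, 10% FBS) at seeding, 24 h before assay. In HBSS with 2 mM MgCl2, 2 mM CaCl2 and 5 mM HEPES at 37 °C, cells were loaded with 40 nM [3H]5-HT for 20 min, washed, then exposed 20 min to test compound (final 10 μM–1 nM, 0.1% DMSO). After washing and NaOH lysis, retained radioactivity was scintillation-counted. EC50/Span came from three-parameter log(agonist)-response fits.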

SERT [3] = molecular target: T1, SERT; settings: cocaine 10 μM; value taken from a previous report; cited from earlier work
SERT [4] = molecular target: T1, SERT; format: cell-based
sigma 2 = assay: NIMH PDSP radioligand binding, sigma 2; settings: 10 μM; N = 1 in quadruplicate
Procedure, shortened: (§1)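 Outsourced screen run by the NIMH Psychoactive Drug Screening Program across a broad target panel. Test compound at 10 μM; read-out was % inhibition of binding of a radiolabelled ligand specific to each target. Single experiment (N = 1) run in quadruplicate, with the averaged value reported.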

SERT [5] = molecular target: T1, SERT; assay: NIMH PDSP radioligand binding, SERT; settings: 10 μM; N = 1 in quadruplicate
5-HT3 receptors = molecular target: T2, 5-HT3 receptors (Homo sapiens, UniProt P46098); assay: NIMH PDSP radioligand binding, 5-HT3; settings: 10 μM; N = 1 in quadruplicate
T2 sequence (P46098 24-478): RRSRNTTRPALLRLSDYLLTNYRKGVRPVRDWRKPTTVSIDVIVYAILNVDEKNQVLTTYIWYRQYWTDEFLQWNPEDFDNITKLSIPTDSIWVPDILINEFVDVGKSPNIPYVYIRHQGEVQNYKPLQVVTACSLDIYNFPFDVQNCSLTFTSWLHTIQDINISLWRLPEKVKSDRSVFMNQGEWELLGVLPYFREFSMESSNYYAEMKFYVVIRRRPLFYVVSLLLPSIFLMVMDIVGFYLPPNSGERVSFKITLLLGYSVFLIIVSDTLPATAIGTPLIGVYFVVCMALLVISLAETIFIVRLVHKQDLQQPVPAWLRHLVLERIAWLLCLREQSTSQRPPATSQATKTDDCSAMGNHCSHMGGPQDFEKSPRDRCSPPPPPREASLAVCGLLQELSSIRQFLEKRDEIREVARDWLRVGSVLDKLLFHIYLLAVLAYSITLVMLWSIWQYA
Procedure, shortened: as §1

NET = NET (Homo sapiens, UniProt P23975); assay: NIMH PDSP radioligand binding, NET; settings: 10 μM; N = 1 in quadruplicate
Procedure, shortened: as §1

DAT = DAT (Homo sapiens, UniProt Q01959); assay: NIMH PDSP radioligand binding, DAT; settings: 10 μM; N = 1 in quadruplicate
Procedure, shortened: as §1

sigma 1 = assay: NIMH PDSP radioligand binding, sigma 1; settings: 10 μM; N = 1 in quadruplicate
Procedure, shortened: as §1

adrenergic receptors = assay: NIMH PDSP radioligand binding, adrenergic receptors; settings: 10 μM; N = 1 in quadruplicate
Procedure, shortened: as §1

H1 = H1 (Homo sapiens, UniProt P35367); assay: NIMH PDSP radioligand binding, H1; settings: 10 μM; N = 1 in quadruplicate
Procedure, shortened: as §1

5-HT2B = 5-HT2B (Homo sapiens, UniProt P41595); assay: NIMH PDSP radioligand binding, 5-HT2B; settings: 10 μM; N = 1 in quadruplicate
Procedure, shortened: as §1

SERT-PG^601,602AA = SERT-PG^601,602AA (Homo sapiens, UniProt P31645, G602A/P601A); assay: SERT pharmacochaperoning assay; format: cell-based; settings: 20 μM, 24 h; normalized to vehicle (0.2% DMSO = 0%) and 20 μM noribogaine = 100%
Procedure, shortened: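 HEK293T cells (DMEM, 10% FBS) were transfected at seeding with the misfolding SERT-PG601,602AA plasmid (0.1 μg/well) and kept overnight at 37 °C, 5% CO2. They were then exposed 24 h to test compound at a final 20 μM (0.2% DMSO) in fresh medium. Four 10-min washes with supplemented HBSS preceded 10-min uptake of 40 nM [3H]5-HT. Cells were washed, lysed in 10 mM NaOH and scintillation-counted.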

SERT [6] = molecular target: T1, SERT; settings: cited from earlier work; remark: listed apart in the source
[7] = concentration-response, compared to UCD0184

Chain of NET (P23975 whole entry): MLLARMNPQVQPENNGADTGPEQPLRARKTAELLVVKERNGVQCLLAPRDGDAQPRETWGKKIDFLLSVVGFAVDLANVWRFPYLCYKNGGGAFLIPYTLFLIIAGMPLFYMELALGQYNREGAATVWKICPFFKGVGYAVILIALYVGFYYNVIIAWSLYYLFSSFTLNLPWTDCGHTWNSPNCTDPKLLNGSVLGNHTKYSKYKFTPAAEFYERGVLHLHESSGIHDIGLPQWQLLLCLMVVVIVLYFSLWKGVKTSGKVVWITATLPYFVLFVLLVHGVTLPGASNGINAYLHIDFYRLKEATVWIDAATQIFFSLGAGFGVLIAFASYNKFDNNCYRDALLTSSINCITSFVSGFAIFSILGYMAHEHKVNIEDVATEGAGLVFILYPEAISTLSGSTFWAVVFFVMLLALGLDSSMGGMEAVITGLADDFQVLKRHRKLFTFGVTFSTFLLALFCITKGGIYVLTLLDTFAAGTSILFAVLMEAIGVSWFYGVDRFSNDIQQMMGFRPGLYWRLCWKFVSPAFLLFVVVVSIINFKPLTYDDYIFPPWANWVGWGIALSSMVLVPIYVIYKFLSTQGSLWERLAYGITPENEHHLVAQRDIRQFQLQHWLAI
Chain of H1 (P35367 whole entry): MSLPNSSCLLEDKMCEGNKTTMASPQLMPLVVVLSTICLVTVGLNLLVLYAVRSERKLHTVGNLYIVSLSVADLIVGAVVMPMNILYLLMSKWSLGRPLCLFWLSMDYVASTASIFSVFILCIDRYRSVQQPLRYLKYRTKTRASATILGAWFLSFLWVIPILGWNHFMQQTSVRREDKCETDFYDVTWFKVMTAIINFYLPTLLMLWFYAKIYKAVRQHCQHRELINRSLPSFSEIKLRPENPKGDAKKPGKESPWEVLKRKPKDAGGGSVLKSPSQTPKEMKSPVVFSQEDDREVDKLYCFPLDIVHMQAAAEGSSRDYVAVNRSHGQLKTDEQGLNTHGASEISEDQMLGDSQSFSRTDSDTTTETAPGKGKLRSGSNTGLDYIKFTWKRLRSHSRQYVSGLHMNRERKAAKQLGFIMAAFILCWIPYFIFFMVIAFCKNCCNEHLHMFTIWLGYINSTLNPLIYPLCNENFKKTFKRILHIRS
Chain of 5-HT2B (P41595 whole entry, species assumed): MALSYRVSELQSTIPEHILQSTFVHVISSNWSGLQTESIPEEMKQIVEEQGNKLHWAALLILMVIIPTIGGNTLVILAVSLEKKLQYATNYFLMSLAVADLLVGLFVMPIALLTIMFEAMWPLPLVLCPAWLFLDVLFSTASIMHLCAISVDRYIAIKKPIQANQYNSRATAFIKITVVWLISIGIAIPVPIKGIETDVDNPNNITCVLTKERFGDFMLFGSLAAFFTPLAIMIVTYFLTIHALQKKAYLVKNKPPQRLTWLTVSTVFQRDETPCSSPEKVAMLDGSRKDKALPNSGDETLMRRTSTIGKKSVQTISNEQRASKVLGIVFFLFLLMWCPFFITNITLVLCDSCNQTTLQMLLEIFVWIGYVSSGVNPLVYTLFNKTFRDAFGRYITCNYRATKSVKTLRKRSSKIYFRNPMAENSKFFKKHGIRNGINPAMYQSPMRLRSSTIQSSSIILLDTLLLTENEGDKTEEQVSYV
Chain of DAT (Q01959 whole entry, species assumed): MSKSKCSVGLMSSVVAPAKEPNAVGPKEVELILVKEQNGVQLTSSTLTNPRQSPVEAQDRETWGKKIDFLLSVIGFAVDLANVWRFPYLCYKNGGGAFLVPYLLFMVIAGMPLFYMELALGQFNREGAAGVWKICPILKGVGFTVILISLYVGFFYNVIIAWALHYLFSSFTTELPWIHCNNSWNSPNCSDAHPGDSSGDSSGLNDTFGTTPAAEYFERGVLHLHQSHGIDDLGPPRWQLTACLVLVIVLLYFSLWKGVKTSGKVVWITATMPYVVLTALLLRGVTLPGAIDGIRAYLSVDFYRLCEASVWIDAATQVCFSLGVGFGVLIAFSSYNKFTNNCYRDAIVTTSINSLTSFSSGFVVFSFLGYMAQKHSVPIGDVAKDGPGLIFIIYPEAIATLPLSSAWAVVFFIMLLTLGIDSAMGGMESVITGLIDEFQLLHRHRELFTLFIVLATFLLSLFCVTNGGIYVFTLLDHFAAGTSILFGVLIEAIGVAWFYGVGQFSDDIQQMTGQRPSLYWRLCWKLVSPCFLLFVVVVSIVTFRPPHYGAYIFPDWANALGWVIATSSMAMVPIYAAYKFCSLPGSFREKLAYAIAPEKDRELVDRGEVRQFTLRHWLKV

| SMILES | SERT efflux, single concentration (SERT [2]; HEK293T) | SERT inhibition, single concentration (SERT [4]) | % inhibition of radioligand binding at sigma 2 (in words) (sigma 2) | % inhibition of radioligand binding at SERT (in words) (SERT [5]) | % inhibition of radioligand binding at 5-HT3 (in words) (5-HT3 receptors) | % inhibition of radioligand binding at NET (in words) (NET) | % inhibition of radioligand binding at DAT (in words) (DAT) | % inhibition of radioligand binding at sigma 1 (in words) (sigma 1) | % inhibition of radioligand binding at adrenergic receptors (in words) (adrenergic receptors) | % inhibition of radioligand binding at H1 (in words) (H1) | % inhibition of radioligand binding at 5-HT2B (in words) (5-HT2B) | further results |
| --- | --- | --- | --- | --- | --- | --- | --- | --- | --- | --- | --- | --- |
| CN1C2CCC1CC(OC(=O)c1ccccc1)C2 (centres unmarked) [tropacocaine] | no effect |  |  |  |  |  |  |  |  |  |  | SERT binding affinity relative to cocaine (in words) (SERT [1]): reduced activity relative to cocaine; serotonin uptake inhibition activity relative to cocaine (in words) (serotonin uptake): reduced activity relative to cocaine |
| COC(=O)[C@H]1[C@@H](OC(=O)c2ccccc2)C[C@@H]2CC[C@H]1N2C [cocaine, (−)-cocaine hydrochloride] |  |  |  |  |  |  |  |  |  |  |  | SERT inhibition, single concentration (SERT [3]): ~ 50% |
| CN1[C@@H]2C[C@@H](OC(=O)[C@H](CO)c3ccccc3)C[C@H]1[C@@H]1O[C@@H]12 [scopolamine, scopolamine hydrobromide trihydrate, reference compound] |  | meaningful levels of SERT inhibition |  |  |  |  |  |  |  |  |  |  |
| CN1C2C=C(c3c[nH]c4ccc(F)cc34)CC1CC2 (centres unmarked) [UCD0093] |  |  | potent ligands | substantial binding | high affinity | potent ligands | potent ligands | potent ligands | potent ligands | potent ligands | potent ligands | SERT inhibition potency and efficacy (in words) (SERT [4]; [7]): drastically increased SERT inhibition potency; SERT efflux potency and efficacy (in words) (SERT [2]; [7]): minimal effect on SERT efflux |
| CN1C2C=C(c3c[nH]c4ccccc34)CC1CC2 (centres unmarked) [UCD0184] | appreciable 5-HT efflux | near full inhibition | potent ligands | substantial binding | high affinity | potent ligands | potent ligands | potent ligands | potent ligands | potent ligands | potent ligands | SERT pharmacochaperoning efficacy compared to noribogaine (SERT-PG^601,602AA): did not act as a SERT pharmacochaperone; SERT inhibition Span (Emax) (SERT [4]): 105%; EC50 (SERT [4]; read-out: SERT inhibition EC50, concentration-response, HEK293T): 1100 nM; type of serotonin releasing agent (SRA): full or partial (SERT [2]; SERT-transfected HEK293T cells): full; SERT efflux Span (Emax) (SERT [2]; concentration-response, normalized to vehicle 0% and 100 μM PCA 100%): 75.1%; EC50 (SERT [2]; read-out: SERT efflux EC50, concentration-response, HEK293T): 582 nM; selectivity for SERT over DAT (SERT [6]): approximately 10 fold; selectivity for SERT over NET (SERT [6]): ~100 fold |
